Test [1] deals with Mus musculus. Nature of the test: Hepatoprotective activity in GalN/LPS -stimulated ICR mouse assessed as decrease in serum alanine amino transferase level at 200 mg/kg, ip administered 1 hr prior to GalN/LPS challenge measured after 8 hrs of GalN/LPS injection. In kind it is functional. Particulars: route intraperitoneal. In short, it runs like this: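 Fasted male ICR mice given compound ip in 10% Tween 80–saline 1 h before ip GalN (700 mg/kg)/LPS (10 μg/kg) in PBS. Blood sampled 8 h after challenge; serum ALT measured with an automatic analyzer, reported in U/L. 8–10 mice per group.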

The subject of test [2] is Mus musculus. The test is described as follows: Hepatoprotective activity in GalN/LPS -stimulated ICR mouse assessed as decrease in ratio of phosphorylated BimL protein expression level at 200 mg/kg, ip administered 1 hr prior to GalN/LPS challenge measured after 3 hrs of GalN/LPS injection by Western blotting. It is filed as functional, organism-based. Further details: dose 200 mg/kg. The method, boiled down:
(§1)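 Male ICR mice (25–30 g), fasted overnight, water ad libitum. Compound suspended in 10% Tween 80–saline, given ip 1 h before ip GalN (700 mg/kg) plus E. coli 026:B6 LPS (10 μg/kg) in PBS. Liver homogenized in lysis buffer; 10 μg protein per lane on 10% SDS-PAGE, semidry transfer to nitrocellulose, blocked in 5% skim milk/TBS. Overnight 4 °C primary antibody; β-actin reference. 8–10 mice per group.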

Test [3] has as its system Mus musculus. Nature of the test: Hepatoprotective activity in ip dosed ICR mouse assessed as reduction in GalN/LPS-induced mortality at 200 mg/kg, ip administered 1 hr prior to GalN/LPS challenge measured after 24 hrs of GalN/LPS injection. In kind it is functional, organism-based. Further details: dose 200 mg/kg. The method, boiled down: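 15 male ICR mice per group received compound (25–200 mg/kg) in 10% Tween 80–saline ip 1 h before ip GalN 700 mg/kg plus E. coli 026:B6 LPS 10 μg/kg in PBS; survival monitored over 24 h after challenge.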

For test [4], the system named is Mus musculus. The test is described as follows: Hepatoprotective activity in GalN/LPS -stimulated ICR mouse assessed as decrease in caspase-8 activity at 200 mg/kg, ip administered 1 hr prior to GalN/LPS challenge measured after 8 hrs of GalN/LPS injection relative to control. It is filed as functional. Further details: scale not given: the % may be the effect or the level left. To be noted: route intraperitoneal. In short, it runs like this:
(§2)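 Liver taken 8 h after GalN (700 mg/kg)/LPS (10 μg/kg) ip, homogenized in 25 mM Tris, 5 mM MgCl2, 1 mM EGTA with protease inhibitors; 40000g supernatant, 10 mM DTT added. 30 μg protein preincubated 15 min at room temperature in HEPES/EDTA/NaCl/Triton/DTT buffer, then 200 μM peptide substrate (DEVD for caspase-3, IETD for caspase-8) at 37 °C; fluorescence (400/490 nm) read at 120 min; expressed as % of control.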

Test [5] concerns Mus musculus. Nature of the test: Hepatoprotective activity in GalN/LPS -stimulated ICR mouse assessed as reduction in number of apoptotic hepatocytes at 200 mg/kg, ip administered 1 hr prior to GalN/LPS by TUNEL assay. Also on record: dose 200 mg/kg. In kind it is functional, organism-based. Particulars: Hepatocyte. In short, it runs like this: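 Liver sections from male ICR mice pretreated ip 1 h before GalN (700 mg/kg)/LPS (10 μg/kg). Apoptotic hepatocytes detected with an in situ TUNEL kit; TUNEL-positive cells counted microscopically across 200 histological fields.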

Test [6] deals with Mus musculus. The test is described as follows: Hepatoprotective activity in GalN/LPS-stimulated ICR mouse assessed as decrease in ratio of phosphorylated Bim EL protein expression level at 200 mg/kg, ip administered 1 hr prior to GalN/LPS challenge measured after 3 hrs of GalN/LPS injection by Western blotting. Also on record: dose 200 mg/kg. It is filed as functional, organism-based. In short, it runs like this: as §1

The subject of test [7] is Mus musculus. Nature of the test: Hepatoprotective activity in GalN/LPS -stimulated ICR mouse assessed as decrease in Bax expression level at 200 mg/kg, ip administered 1 hr prior to GalN/LPS challenge measured after 3 hrs of GalN/LPS injection by Western blotting. In kind it is functional, organism-based. Also on record: dose 200 mg/kg. In short, it runs like this:
as §1
(Immunoblotting shows a protein as a band on a membrane.)

The subject of test [8] is Mus musculus. The test is described as follows: Hepatoprotective activity in GalN/LPS -stimulated ICR mouse assessed as reduction in phosphorylated JNK p-46 expression level at 200 mg/kg, ip administered 1 hr prior to GalN/LPS challenge measured after 3 hrs of GalN/LPS injection by Western blotting. In kind it is functional, organism-based. Also on record: dose 200 mg/kg. In short, it runs like this:
as §1

The test system of test [9] is Mus musculus. The test is described as follows: Hepatoprotective activity in GalN/LPS -stimulated ICR mouse assessed as decrease in Bid expression level at 200 mg/kg, ip administered 1 hr prior to GalN/LPS challenge measured after 3 hrs of GalN/LPS injection by Western blotting. Further details: dose 200 mg/kg. In kind it is functional, organism-based. The method, boiled down: as §1

Test [10] relates to Mus musculus. Nature of the test: Hepatoprotective activity in GalN/LPS -stimulated ICR mouse assessed as reduction in phosphorylated JNK p-54 expression level at 200 mg/kg, ip administered 1 hr prior to GalN/LPS challenge measured after 3 hrs of GalN/LPS injection by Western blotting. In kind it is functional, organism-based. Further details: dose 200 mg/kg. In short, it runs like this: as §1

The subject of test [11] is Mus musculus. The test is described as follows: Hepatoprotective activity in GalN/LPS -stimulated ICR mouse assessed as decrease in caspase-3 activity at 200 mg/kg, ip administered 1 hr prior to GalN/LPS challenge measured after 8 hrs of GalN/LPS injection relative to control. In kind it is functional. Further details: scale not given: the % may be the effect or the level left. Particulars: route intraperitoneal. In short, it runs like this:
as §2

The subject of test [12] is Mus musculus. The test is described as follows: Hepatoprotective activity in GalN/LPS -stimulated ICR mouse assessed as suppression of cytochrome c level at 200 mg/kg, ip administered 1 hr prior to GalN/LPS challenge measured after 8 hrs of GalN/LPS injection by Western blotting. It is filed as functional, organism-based. Further details: dose 200 mg/kg. The method, boiled down:
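Male ICR mice; compound in 10% Tween 80–saline ip 1 h before ip GalN 700 mg/kg/LPS 10 μg/kg; liver taken 8 h later. Cytosolic fraction prepared by NE-PER extraction. 50 μg cytosolic protein run on 12% SDS-PAGE, blotted to nitrocellulose, blocked with 5% nonfat milk/PBS, probed 1 h at room temperature with monoclonal anti-cytochrome c, β-actin as reference, HRP secondary. 8–10 mice per group.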

In test [13] the test system is Mus musculus. The test is described as follows: Hepatoprotective activity in GalN/LPS -stimulated ICR mouse assessed as decrease in serum TNFalpha level at 200 mg/kg, ip administered 1 hr prior to GalN/LPS challenge measured after 1 hr of GalN/LPS injection by ELISA. It is filed as functional. To be noted: route intraperitoneal. The method, boiled down: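 Male ICR mice dosed ip (10% Tween 80–saline) 1 h before ip GalN 700 mg/kg plus LPS 10 μg/kg. Serum TNF-α quantified 1 h after challenge by mouse ELISA kit following kit instructions. 8–10 mice per group.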

The test system of test [14] is Mus musculus. The test is described as follows: Hepatoprotective activity in GalN/LPS -stimulated ICR mouse assessed as suppression of TRADD expression level at 200 mg/kg, ip administered 1 hr prior to GalN/LPS challenge measured after 3 hrs of GalN/LPS injection by Western blotting. In kind it is functional, organism-based. Further details: dose 200 mg/kg. In short, it runs like this: as §1

Test [15] deals with Mus musculus. Nature of the test: Hepatoprotective activity in ICR mouse assessed as reduction in GalN/LPS-induced mortality at 200 mg/kg, ip administered 1 hr prior to GalN/LPS challenge measured after 24 hrs of GalN/LPS injection. In kind it is functional, organism-based. Further details: dose 200 mg/kg; scale not given: the % may be the effect or the level left. In short, it runs like this:
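Male ICR mice (25–30 g), fasted overnight with water ad libitum. Pretreatment ip, suspended in 10% Tween 80–saline, 1 h before ip GalN (700 mg/kg) plus E. coli 026:B6 LPS (10 μg/kg) in PBS. Survival monitored for 24 h after GalN/LPS; 15 mice per group.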

Data on 2 compounds can be found in ChEMBL document CHEMBL1909503, “Protective effects of luteolin against apoptotic liver damage induced by D-galactosamine/lipopolysaccharide in mice” (2011).

The source made the active and inactive calls. The calls are words filed in the database; no cut-off is given here.

In the case of `O=c1cc(-c2ccc(O)c(O)c2)oc2cc(O)cc(O)c12` [LUTEOLIN], the Activity was 1059 U/L in [1]; “Dose-dependent effect” in test [3]; 176.8% in test [4]; 251.7% in [11]; 574.2 pg/mL in [13]. The inhibition result in test [2], in test [6], in test [7], in test [8], in [9] and in test [10] was “Active” in each case. Besides, the inhibition result in test [12] and in test [14] was “Active” throughout. Besides, in test [5], the outcome was Active.
In the case of SILYMARIN, the Activity in test [15] stood at 13.3%.
